The structures appear in SMILES notation. In all, about 310,000 compounds went through this assay and about 1,400 (0.45%) were called active.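 Rule for the calls: active = calcium response B-score plate-corrected fluorescence ratio at least 3 library SD, with starting fluorescence B-score inside 5 SD; inactive = the rest.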 Only a selection was taken, and actives are over-represented in it overall.

This assay deals with Mas-related G-protein coupled receptor member X1 (Homo sapiens) (UniProt Q96LB2). In words: agonists of human MrgX1 receptor, primary screen, HEK293 cells, Fluo-4 calcium flux (AID 588627).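 For B-score: B-score of the peak-minus-trough calcium fluorescence change over baseline.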 Particulars: Fluo-4 calcium fluorescence, agonist mode, at 10 µM; active compounds read high. Summed up: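 Assay system: MrgX1-expressing HEK293 cells / Amount: fifteen thousand cells per well / Doses: test compound in the initial addition of three / Timing: cells plated overnight, dye loaded 0.5 h 37 °C, 0.5 h room temperature / Technique: kinetic calcium dye fluorescence, Fluo-4 NW / Control set: positive and negative controls per plate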
Sequence of Mas-related G-protein coupled receptor member X1 (Homo sapiens) (Q96LB2 whole entry, looked up): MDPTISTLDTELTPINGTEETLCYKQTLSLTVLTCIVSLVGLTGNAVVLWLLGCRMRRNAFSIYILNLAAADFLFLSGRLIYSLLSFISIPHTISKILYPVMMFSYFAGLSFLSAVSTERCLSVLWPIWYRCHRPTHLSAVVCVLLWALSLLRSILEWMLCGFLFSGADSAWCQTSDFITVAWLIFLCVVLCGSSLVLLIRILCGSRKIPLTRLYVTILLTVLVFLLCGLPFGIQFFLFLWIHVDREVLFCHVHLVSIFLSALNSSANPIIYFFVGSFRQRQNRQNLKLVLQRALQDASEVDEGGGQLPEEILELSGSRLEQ
(Calcium assays in cells follow changes in intracellular calcium, usually with a dye or a luminescent sensor.)
For `CCOc1ccc(C(c2c(C)[nH][nH]c2=O)c2c(C)[nH][nH]c2=O)cc1OCC`, the B-score result is “inactive”.
Under `C/C(=N\NC(=O)c1ccc2ccccc2c1)c1cccnc1` stands “inactive”; under `Cc1ccc2c(c1)C1CN(C)CCC1N2S(=O)(=O)c1ccc(Oc2ccc([N+](=O)[O-])cc2)cc1` (centres undefined), “inactive”.
Take `Cc1cc(C(=O)CCl)c(C)n1CC1COc2ccccc2O1` (centres undefined): the B-score entry was “inactive”.
Under `O=C1CCCc2c1nc(-c1cccc(Cl)c1)n2O` stands “inactive”; under `Cc1cc(O)c(C2(O)C(=O)Nc3ccccc32)cc1C` (centres undefined), “inactive”; under `COCCCNC(=O)CN1C(=O)CSc2ccc(S(=O)(=O)N3CCOCC3)cc21`, “inactive”.
Under `O=C(Nc1nnc(-c2ccccc2)o1)c1cc(-c2cccs2)nc2ccccc12` stands 26.9 (active).
The entry for `CCCc1nc2c(c(=O)c3ccccc3n2C)c(=O)n1-c1cc(C)cc(C)c1` is “inactive”; for `CCNc1nc(-c2cc3ccccc3o2)cs1` it is “inactive”.
For `COc1ccc(Cl)cc1C(=O)NNC(=S)NC1CCCC1`, the B-score result was “inactive”.
The entry for `CC(=O)OCC(COC(C)=O)OC(C)=O` is “inactive”; for `CC1CCCN(S(=O)(=O)c2ccc(C(=O)Nc3nnc(-c4ccncc4)o3)cc2)C1` (centres undefined) it is “inactive”; for `O=C(CC1SCCNC1=O)Nc1ccc(Cl)c(Cl)c1` (centres undefined) it is “inactive”.
Under `COc1ccc(C(=O)NC(=S)NNC(=O)CCc2ccccc2)cc1` stands 107 (active); under `CS(=O)(=O)N(CC(=O)N1CCCCCC1)c1cccc(Cl)c1Cl`, “inactive”.
The entry for `CC(C)N(c1ccccc1)c1ncnc(NCCC(=O)O)c1[N+](=O)[O-]` is “inactive”; for `CCOC(=O)C1CCN(C(=O)C2(NC(=O)Nc3cccc(F)c3)CCCCC2)CC1` it is “inactive”.
For the molecule `O=C(Nc1ccc(Cl)cc1)C1c2cccc[n+]2CC(=O)N1Cc1ccc2c(c1)OCO2` (centres undefined), the B-score result is “inactive”.
Under `CC1CCCCN1S(=O)(=O)c1ccc(C(=O)Nc2nnc(-c3cccs3)o2)cc1` (centres undefined) stands 48.6 (active); under `CCC(C)c1ccccc1N1CC(C(=O)N2CCN(S(=O)(=O)c3ccc(F)cc3)CC2)CC1=O` (centres undefined), “inactive”.
Consider `Cc1[nH][nH]c(=O)c1C(c1ccc(-c2ccc(Cl)cc2)o1)c1c(C)[nH][nH]c1=O`, for which the B-score is 46.3 (active).
Regarding `CC(C)OCCCNC(=O)c1ccc(C2SCC(=O)N2Cc2ccco2)cc1` (centres undefined), the B-score entry is “inactive”.
Under `Cn1c2ccccc2c(=O)c2c(=O)n(Cc3ccco3)c(COc3ccccc3)nc21` stands “inactive”.
Under `O=C1/C(=C/c2ccc(F)cc2)SC(=S)N1CCCC(=O)N1CCCCC1CCO` (centres undefined) stands “inactive”; under `Fc1ccc2[nH]c3c(N4CCSCC4)ncnc3c2c1`, 29.1 (active); under `CN(C)c1ccnc2sc(C(=O)c3ccccc3)c(N)c12`, “inactive”.
Under `O=c1nc2s/c(=C\c3ccco3)c(=O)n2nc1Cc1ccccc1` stands “inactive”.
As to `O=C(Nc1ccccc1N1CCOCC1)c1ccc(OCc2cscn2)cc1`, the B-score entry is “inactive”.
`COc1ccc2c(c1)O/C(=C\c1ccccc1O)C2=O`: the B-score result is “inactive”.
The figure for `CCS(=O)(=O)n1nc(-c2ccccc2)nc1SCc1ccccc1` is 27.5 (active).
The entry for `Cc1c2cnn(CC(=O)NCCCN3CC(C)CC(C)C3)c(=O)c2c(C)n1Cc1ccc(Cl)cc1` (centres undefined) is “inactive”; for `Cc1ccc(NC(=O)COC(=O)C2C3CC4OC(=O)C2C4C3)cc1Cl` (centres undefined) it is “inactive”; for `CC(=O)c1c(O)cc2n(c1=O)-c1ccc(Cl)cc1C2(C)C` it is “inactive”.
Under `O=C1/C(=C/c2ccc(F)cc2)SC(=S)N1NS(=O)(=O)c1ccccc1` stands 27.7 (active); under `COc1ccc(-c2cc(C(=O)NC(Cc3c[nH]c4ccccc34)C(=O)O)c(C)o2)cc1OC` (centres undefined), “inactive”.
As for `Cn1c(N)cc(-c2ccc(F)cc2)c(C#N)c1=O`, the B-score result is “inactive”.
The entry for `COc1ccc(-n2nc(C(=O)NCC(=O)N3CCC(C(N)=O)CC3)c3ccccc3c2=O)cc1OC` is “inactive”; for `CCCCC(=O)NNC(=S)NC(=O)C(c1ccccc1)c1ccccc1` it is 145 (active).
For `Cc1nn(C)c(C)c1C(C)NC(=O)c1ccc(OC2CCN(Cc3ccccn3)CC2)cc1` (centres undefined), the B-score result was “inactive”.
The entry for `CCn1c(CC(=O)Nc2ccccc2)nnc1SCC(=O)N1CCOCC1` is “inactive”; for `Cc1nc2ccccn2c(=O)c1NC(=O)c1cccs1` it is “inactive”; for `Cc1onc(-c2ccccc2)c1C(=O)Nc1ccccc1C#N` it is “inactive”.
As to `O=C1CC2(CCCC2)Oc2ccc(Cl)cc21`, the B-score result is “inactive”.
The figure for `COC(=O)c1ccc(COC(=O)C2CCN(S(=O)(=O)c3c(Cl)cccc3Cl)CC2)o1` is 28.7 (active).
For `Nc1ccccc1SC(C[N+](=O)[O-])c1ccccc1` (centres undefined), the B-score is 28.1 (active).
Under `COCCNC(=O)C1CCN(C(=O)C2CC(=O)N(c3ccc(C)cc3)C2)CC1` (centres undefined) stands “inactive”; under `COC(=O)c1cn(CC(=O)NCc2cccs2)c2ccccc12`, “inactive”.
As to `CC1CN(C(=O)COC(=O)c2cccc(NS(=O)(=O)c3ccccc3)c2)CC(C)O1` (centres undefined), the B-score result is “inactive”.
Under `CC(C)CCN1NC2(CCC(C)CC2)NC1=S` (centres undefined) stands “inactive”.
Under `COc1ccc(C(=O)NNC(=S)NC(=O)c2ccccc2)cc1` stands 113 (active).
`Cn1c2ccccc2c2cc(/C=C(\NC(=O)c3ccccc3)C(=O)NCC(=O)O)ccc21`: the B-score was 52.2 (active).
Under `CCN(CC)S(=O)(=O)c1ccc(N2CCCC2)c(NS(=O)(=O)c2cccs2)c1` stands “inactive”.
Under `O=C(c1cc(C(=O)N2CCN(c3ccc(F)cc3)CC2)cc([N+](=O)[O-])c1)N1CCN(c2ccc(F)cc2)CC1` stands “inactive”.
The entry for `C#CCOCCOCCOCCNc1nc(N2CCN(C(=O)CCCCCCCCCCNC(=O)Cn3cc(CCCCCN)nn3)CC2)nc(N2CCN(C(=O)CCCCCCCCCCNC(=O)[C@H](CO)n3cc(CCCSC)nn3)CC2)n1` is “inactive”.
In the case of `CCc1noc(C)c1C(=O)Nc1nc(-c2ccccc2)cs1`, the B-score result was “inactive”.
The entry for `CN(CC(=O)Nc1cccc(F)c1)C(=O)C1CSC2(C)CCC(=O)N12` (centres undefined) is “inactive”; for `O=C(COC(=O)c1ccc(O)cc1)Nc1nccs1` it is “inactive”; for `Cc1ccc(CS(=O)(=O)CCC(=O)NC2CC2)cc1` it is “inactive”.
Under `O=C1Nc2cc(C(=O)N3CCN(c4ccc(F)cc4)CC3)ccc2NC1CSCc1cccc(F)c1` (centres undefined) stands 28.7 (active); under `Cc1cc(C(=O)NNC(=S)Nc2ccccc2C)cs1`, “inactive”; under `O=[N+]([O-])c1ccc(F)cc1Oc1nc(-c2cccnc2)nc2ccccc12`, “inactive”.
The entry for `Cc1ccc(N=C2SCCCN2C(=O)c2cccc(N3C(=O)CCC3=O)c2)cc1Cl` is “inactive”; for `OCCN(Cc1ccccc1)Cc1ccc(Cl)cc1` it is “inactive”.
Consider `CCC(C)c1ccc(O)c(/C=N/O)c1` (centres undefined), for which the B-score result is “inactive”.
The entry for `Cc1ccc(NC(=O)c2ccn(C(=O)Nc3ccccc3)n2)c(C)c1` is “inactive”; for `S=c1[nH]nc(NCCc2ccccc2)s1` it is “inactive”.
The entry for `O=C(CN1C(=O)NC2(CCCCC2)C1=O)NCCc1c[nH]c2ccccc12` is “inactive”; for `CN(C)c1ccc(/C=C2\NC(=S)N(Cc3ccccc3)C2=O)cc1` it is 49.1 (active); for `O=C(NCCN1CCOCC1)c1cc(-c2cccs2)nc2ccccc12` it is “inactive”.
For the molecule `CCCCCOc1ccc(CSC2=NCCN2)cc1[N+](=O)[O-]`, the B-score result was “inactive”.
For `NC1=NC(=O)C2(COC(c3ccccc3Cl)OC2)S1` (centres undefined), the B-score result was “inactive”.
On to `OCc1ccc(OCCCOc2cccc3cccnc23)cc1`, for which the B-score was 27.9 (active).
As to `COc1ccnc(Oc2ccccc2)n1`, the B-score result was “inactive”.
The entry for `COc1cc(SC#N)ccc1N=Cc1c(C)[nH]n(-c2ccc(C)cc2)c1=O` is “inactive”; for `CCCc1[nH]nc2c1C(c1ccc(Br)s1)C(C#N)=C(N)O2` (centres undefined) it is 26.9 (active); for `CCC(C)(C(=O)NC1CCCC1)N(C(=O)CNC(C)=O)c1ccc(C)cc1` (centres undefined) it is “inactive”.
The entry for `Cc1cc(NC(=O)CSc2nnnn2-c2ccc(F)cc2)no1` is “inactive”.
The entry for `CCCCc1nc(SCC(=O)Nc2nnc(C(C)C)s2)n[nH]1` is “inactive”.
Regarding `COC1(C2=NCCN2)COc2ccccc2O1` (centres undefined), the B-score result is “inactive”.
With `O=C(CC(O)(C(F)(F)F)C(F)(F)F)Nc1ccc(Cl)c(Cl)c1`, the B-score is 38.4 (active).
Under `COc1ccccc1N1CC(C(=O)Nc2nnc(SCC(=O)NC(C)C)s2)CC1=O` (centres undefined) stands “inactive”.
Under `CN(C)C(=O)N=NC(=O)N(C)C` stands “inactive”; under `Cc1ccc(C(=O)NNC(=O)C(C)Oc2ccc3ccccc3c2)o1` (centres undefined), “inactive”; under `COC(=O)CNC(c1ccccc1Cl)c1cc(Br)ccc1NC(=O)CCN1CCOCC1` (centres undefined), “inactive”.
The figure for `CC1(C(=O)O)CCC(C(=O)Nc2ccc(Cl)c(Cl)c2)C1(C)C` (centres undefined) is 30.1 (active); for `Cc1sc2ncn(CC(=O)NCCN(C)C)c(=O)c2c1S(=O)(=O)N1CCC(C)CC1` it is “inactive”; for `NC(=O)N1CCCC1C(=O)Nc1ccc(Cl)c(Cl)c1` (centres undefined) it is “inactive”.
As for `CCN(CC)c1ccc(C(=O)Nn2c(C)nc3ccccc3c2=O)cc1`, the B-score entry was “inactive”.
The entry for `S=C1Nc2cc(Cl)ccc2Sc2ccccc21` is “inactive”; for `CCN(CC)C(=O)C1CCC(C)(C(=O)O)C1(C)C` (centres undefined) it is “inactive”.
For `Cc1c(C(=O)Nc2ccccc2)sc2nc3n(c(=O)c12)CCCCC3`, the B-score result was “inactive”.
Under `CCCCOc1ccc(CSC(=N)N)cc1[N+](=O)[O-]` stands 42.7 (active); under `COc1ccccc1NC(=O)C1=C(C)Nc2nnnn2C1c1cccc(Br)c1` (centres undefined), “inactive”; under `CCN1/C(=C\c2ccc3ccccc3[n+]2CC)Sc2cc(C)ccc21`, “inactive”.
Take `Cc1nn(CC2CC2)c(=O)n1N(C)c1ncc(C(F)(F)F)cc1Cl`: the B-score entry is “inactive”.
Take `COC(=O)c1ccc(NC(=O)CN(c2ccc(C)cc2)S(=O)(=O)c2c(C)n[nH]c2C)cc1`: the B-score result was “inactive”.
Under `c1ccc2c(CSCc3nc4ccccc4[nH]3)cccc2c1` stands “inactive”.
As for `Cc1c(C)c2c(OCC(=O)N[C@@H](C(=O)O)c3ccccc3)cc3c(c2oc1=O)CCC(C)(C)O3`, the B-score is 43.9 (active).

These data come from PubChem BioAssay AID588627 (Johns Hopkins Ion Channel Center, 2011).
